According to ChEMBL document CHEMBL2429727, “Syntheses, biological evaluation and SAR of ingenol mebutate analogues for treatment of actinic keratosis and non-melanoma skin cancer” (Bioorg Med Chem Lett, 2013):

What was measured:
Keratinocyte [1] = test: Induction of IL-8 release in human primary epidermal keratinocytes after 6 hrs by HTRF assay; format: functional, cell-based
Keratinocyte [2] = test: Induction of TNFalpha release in human primary epidermal keratinocytes after 6 hrs relative to ingenol mebutate; format: functional
Procedure, shortened: (§1)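 Human adult log-phase primary epidermal keratinocytes subcultured at 10,000 cells/well. Incubated with titrated compound for 6 h at 37 °C in humidified 95% air/5% CO2. Secreted cytokines quantified on 4-spot cytokine plates. EC50 is the concentration giving 50% of the maximum effect of the ingenol mebutate reference. Emax is maximal response relative to that reference.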

Keratinocyte [3] = test: Induction of TNFalpha release in human primary epidermal keratinocytes after 6 hrs; format: functional, cell-based; procedure, shortened: as §1
[4] = Induction of oxidative burst in polymorphonuclear leukocytes (unknown origin) isolated from buffy coat at 10 uM after 40 mins by fluorescence assay relative to ingenol mebutate; format: functional
Procedure, shortened: (§2)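 PMN isolated and purified from fresh buffy coats, then incubated 40 min at ambient temperature with titrated compound (top concentration 10 µM) premixed with hydroethidine. Respiratory burst read as fluorescence in relative light units, emission 579 nm, excitation 485 nm. EC50 and Emax are expressed relative to the maximum effect of the ingenol mebutate reference.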

[5] = Induction of oxidative burst in polymorphonuclear leukocytes (unknown origin) isolated from buffy coat after 40 mins by fluorescence assay; format: functional, cell-based; procedure, shortened: as §2
[6] = Chemical stability of the compound in aqueous buffer assessed as drug recovery after 16 hrs at pH 7.4 by HPLC analysis; format: physicochemical; conditions: read-out: Drug recovery
Procedure, shortened: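 DMSO stock diluted with pre-heated (37 °C) aqueous buffer pH 7.4 to at most 30% v/v organic content, then shaken. Held in the HPLC autosampler at 37 °C, first injected within 5 min, then injected repeatedly over 16 h. Recovery taken from the fall in compound peak area, UV detection normally at 270 nm.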

Keratinocyte [7] = test: Induction of IL-8 release in human primary epidermal keratinocytes after 6 hrs by HTRF assay relative to ingenol mebutate; format: functional
[8] = Induction of necrosis in human HeLa cells after 30 mins by resazurin assay; format: cell-based; conditions: read-out: LC50
Procedure, shortened: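 HeLa cells exposed to increasing ester concentrations up to 400 µM for 30 min at 37 °C. Remaining metabolic activity then read with a resazurin-based dye. LC50 is the concentration causing 50% loss of metabolic activity.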

[9] = biological target: Protein kinase C delta type (Homo sapiens, UniProt Q05655); test: Activation of PKCdelta (unknown origin) using phosphatidylserine […]
Procedure, shortened: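 PKCdelta assayed in vitro by phosphorylation of a PKC peptide substrate, with 0.05 mg/mL phosphatidylserine and no diacylglycerol so stimulation could be seen. Compounds serially diluted at semilogarithmic intervals, twelve points from 10 µM. Reaction started by adding ATP.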

Sequence of Protein kinase C delta type (Q05655 whole entry): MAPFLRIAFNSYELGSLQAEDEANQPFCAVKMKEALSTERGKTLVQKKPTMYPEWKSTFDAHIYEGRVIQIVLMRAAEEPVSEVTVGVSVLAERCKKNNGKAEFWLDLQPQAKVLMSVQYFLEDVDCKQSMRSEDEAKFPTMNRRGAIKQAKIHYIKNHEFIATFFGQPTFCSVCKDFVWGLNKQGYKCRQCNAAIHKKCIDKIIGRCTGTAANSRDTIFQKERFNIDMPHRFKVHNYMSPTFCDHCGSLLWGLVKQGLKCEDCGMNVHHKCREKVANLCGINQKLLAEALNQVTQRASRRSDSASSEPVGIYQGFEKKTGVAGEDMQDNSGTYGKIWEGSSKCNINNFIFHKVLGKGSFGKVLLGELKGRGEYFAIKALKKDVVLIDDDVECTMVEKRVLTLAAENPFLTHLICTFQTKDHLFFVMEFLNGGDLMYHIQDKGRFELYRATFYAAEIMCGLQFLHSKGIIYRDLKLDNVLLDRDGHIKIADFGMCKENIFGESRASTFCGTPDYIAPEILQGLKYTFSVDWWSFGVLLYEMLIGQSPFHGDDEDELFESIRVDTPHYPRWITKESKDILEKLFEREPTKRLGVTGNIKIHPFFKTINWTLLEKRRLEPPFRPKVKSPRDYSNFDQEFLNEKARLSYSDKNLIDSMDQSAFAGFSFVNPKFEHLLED

EC50 [9] | Compound | EC50 (Keratinocyte [1]) [nM] | Emax (Keratinocyte [2]) [%] | EC50 (Keratinocyte [3]) [nM] | Emax at 10 µM [4] [%] | EC50 [5] [nM] | remaining at 16 h [6] [%] | Emax (Keratinocyte [7]) [%] | CC50 at 0.5 h [8] [nM]
 | C/C=C(/C)C(=O)O[C@H]1C(C)=C[C@]23C(=O)[C@@H](C=C(CO)[C@@H](OC)[C@]12O)[C@H]1[C@@H](C[C@H]3C)C1(C)C | 738 | 131 | 748 | 119 | 281 | > 95 |  | 
 | C/C=C(/C)C(=O)O[C@H]1C(C)=C[C@@]23C(=O)[C@H]([C@H]4[C@@H](C[C@H]2C)C4(C)C)[C@H]2O[C@@]2(CO)[C@@H](O)[C@]13O | 320 | 156 | 367 | 114 | 50 |  | 119 | 
 | CC(C)=CC(=O)O[C@H]1C(C)=C[C@]23C(=O)[C@@H](C=C(CO)[C@@H](O)[C@]12O)[C@H]1[C@@H](C[C@H]3C)C1(C)C | 86 | 82 | 66 | 109 | 4.3 | 55 | 74 | 283000
 | CC1=C[C@]23C(=O)[C@@H](C=C(CO)[C@@H](O)[C@]2(O)[C@H]1OCC(=O)OC(C)(C)C)[C@H]1[C@@H](C[C@H]3C)C1(C)C | 10000 |  | 10000 | 111 | 3300 | 95 |  | 311000
Not Active | C/C=C(/C)C(=O)O[C@H]1C(C)=C[C@@]23C(=O)[C@H]([C@H]4[C@@H](C[C@H]2C)C4(C)C)[C@H](F)C(CO)=C[C@]13O | 1130 | 67 | 1210 |  | 1240 | > 95 | 57 | 
 | CC1=C[C@]23C(=O)[C@@H](C=C(CO)[C@@H](O)[C@]2(O)[C@H]1OC(=O)/C(C)=C\c1ccc(C)cc1)[C@H]1[C@@H](C[C@H]3C)C1(C)C | 2.1 | 101 | 3.1 | 126 | 5.9 | 45 | 87 | 109000
 | CC1=C[C@]23C(=O)[C@@H](C=C(CO)[C@@H](O)[C@]2(O)[C@H]1OC(=O)c1ccccc1)[C@H]1[C@@H](C[C@H]3C)C1(C)C | 182 | 60 | 88 | 110 | 6 | 30 | 54 | 
 | CC1=C[C@]23C(=O)[C@@H](C=C(CO)[C@@H](O)[C@]2(O)[C@H]1OC(=O)C1=CCCCC1)[C@H]1[C@@H](C[C@H]3C)C1(C)C | 10000 | 42 | 10000 | 99 | 6.7 | 60 | 45 | 
 | CC1=C[C@]23C(=O)[C@@H](C=C(CO)[C@@H](O)[C@]2(O)[C@H]1OC(=O)C1CCCC1)[C@H]1[C@@H](C[C@H]3C)C1(C)C | 69 | 58 | 65 | 107 | 6.5 | 30 | 54 | 
 | CO/N=C(/C(=O)O[C@H]1C(C)=C[C@]23C(=O)[C@@H](C=C(CO)[C@@H](O)[C@]12O)[C@H]1[C@@H](C[C@H]3C)C1(C)C)c1ccccc1 | 10000 | 47 | 10000 | 117 | 28 | 55 | 45 | 
 | C/C=C/C(=O)O[C@H]1C(C)=C[C@]23C(=O)[C@@H](C=C(CO)[C@@H](O)[C@]12O)[C@H]1[C@@H](C[C@H]3C)C1(C)C | 821 | 91 | 802 | 110 | 9.1 | 0 | 93 | 
 | C=C(CC)C(=O)O[C@H]1C(C)=C[C@]23C(=O)[C@@H](C=C(CO)[C@@H](O)[C@]12O)[C@H]1[C@@H](C[C@H]3C)C1(C)C | 21 | 101 | 29 | 102 | 5.2 | 30 | 100 | 129000
